Screening data deposited in PubChem BioAssay by several laboratories.
M1 ag: M1 muscarinic receptor agonists, primary screen, CHO-M1 cells, Fluo-4 calcium, agonist mode | Muscarinic acetylcholine receptor M1 | Fluo-4 calcium fluorescence; active compounds read high | B-score at 10 µM | 64,000 tested, 3% active | AID 626, 2007;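 active means fluorescence rise, raw or as B-score row- and column-corrected plate score, outside the 99.7% band of its plate's samples, either direction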
WNV protease inh: inhibitors of WNV NS2B-NS3 protease, primary screen, biochemical, fluorogenic substrate. Genome polyprotein (West Nile virus), P06935. fluorogenic substrate Ex360/Em465; active compounds read low. z-score (concentration not given with the values). 65,000 tested, 0.18% active; in the data active means z-score below about -3
Target sequence (P06935 1371-1501 limits assumed): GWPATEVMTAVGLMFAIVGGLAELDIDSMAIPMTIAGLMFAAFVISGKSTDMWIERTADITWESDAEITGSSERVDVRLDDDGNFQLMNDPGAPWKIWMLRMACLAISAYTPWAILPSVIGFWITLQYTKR
Target sequence (P06935 1502-1679 limits assumed): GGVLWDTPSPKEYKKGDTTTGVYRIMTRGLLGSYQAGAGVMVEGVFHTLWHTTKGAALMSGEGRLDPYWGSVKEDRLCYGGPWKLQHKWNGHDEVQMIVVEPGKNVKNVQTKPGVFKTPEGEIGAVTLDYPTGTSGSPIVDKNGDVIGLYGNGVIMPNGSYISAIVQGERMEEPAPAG
AP ELISA ortho: alternative complement pathway inhibitors, primary screen, biochemical, ELISA, human serum, orthogonally pooled compounds. inhibition, % at 5 µM. AID 1235, 2008. 62,000 tested, 0.08% active. LPS-coated ELISA, C3 deposition; tested in compound mixtures;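 active means inhibition above 30% in each of the two pooled mixtures holding the compound, so the lower value exceeds 30%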
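Assay system: human serum alternative complement pathway, C3 deposition on LPS-coated wells; Dosing: 5 µM per compound in ten-compound mixtures; Detection: Anti-C3 ELISA, OD 450 nm; Buffer or medium: Mg2+-EGTA GVB++ buffer containing human serum at 1:15 dilution; Timing: 1 h at 37 °C; Replication: two different pools per compound.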
M1 antag: antagonists of rat M1 muscarinic receptor; Muscarinic acetylcholine receptor M1 (Rattus norvegicus), P08482; CHO-M1 cells, Fluo-4 calcium, ACh EC80 antagonist mode; active compounds read low; B-score at 10 µM; 64,000 tested, 3.4% active;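 active means calcium fluorescence response, raw or row-and-column corrected B-score, differing from the plate sample mean either way at a set confidence level, mostly lower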
E coli WT exp: growth inhibitors of wild-type E. coli, primary screen, strain BW25113, expanded library, OD600 | OD600 absorbance | growth inhibition, % at 100 µM | 98,000 tested, 0.15% active | AID 710, 2007;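 active means growth inhibition above about 50% at one test dose, limit read from the data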;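 further: growth measured after 20 h incubation at 37 °C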
tolC growth inh: growth inhibitors of E. coli tolC mutant, primary screen, strain BW25113 ΔtolC::kan, 384-well | AID 573, 2007 | 65,000 tested, 2.2% active | OD615 | growth inhibition, % at 10 µM (by protocol);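 active means growth inhibition at or above a cutoff equal to the mean over every tested compound plus 3 SD, cut at about 60% in these data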;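 further: growth measured after 20 h incubation at 37 °C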
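Test system: tolC-deleted E. coli BW25113 | Medium: LB with kanamycin 50 µg/mL | Compound dosing: Single concentration, 10 µM final per compound | Schedule: 37 °C, 20 h exposure | Measured by: OD at 615 nm | Evaluation: Percent growth inhibition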
M1 agonist conf: rat M1 muscarinic receptor agonists, confirmation, CHO-M1 cells, Fluo-4 calcium, duplicate retest; fluorescence change (max-min) at 10 µM; shares compounds with M1 ag; 1,700 tested, 19% active; Fluo-4 calcium fluorescence, agonist mode; actives lie on both sides;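 active means fluorescence change differs from the solvent-only DMSO control mean at a set confidence level in both duplicate runs; inconclusive means differs from solvent-only control mean in just one of two runs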;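 further: an EC20 dose of acetylcholine follows compound addition during the same imaging run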
M4 agonist ctr: agonist activity at rat M4 receptor, confirmation, counter-screen for M1 allosteric modulator project, cell-based, agonist mode; shares compounds with M1 ag; 1,700 tested, 9% active; fluorescence change (max-min) at 10 µM; CHO M4/Gqi5 cells, Fluo-4 calcium fluorescence; actives lie on both sides; AID 1741, 2009;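 active means fluorescence change differing from the plate's solvent-only control wells at 99.7% confidence in both duplicates, whether higher or lower; inconclusive means differs from solvent controls in only one of two duplicates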
Hits are given with their value; n = inactive; u = inconclusive; x = no result shown. This is a sample that favours compounds with a hit; in the whole collection about 5.2% have one here.

SMILES	M1 ag	WNV protease inh	AP ELISA ortho	M1 antag	E coli WT exp	tolC growth inh	M1 agonist conf	M4 agonist ctr
Cc1ccc2cc(C(=O)O)c(C)nc2c1	x	x	x	x	n	x	x	x
Cc1nc2nc(-c3cccs3)cn2nc1C	100	n	n	n	n	n	1066	1014
CCN(CC)C(=O)Cn1nc(C)c2ccccc2c1=O	x	x	x	x	n	x	x	x
Cc1ccccc1-c1ccc(=O)n(CC(=O)Nc2ccc(N3CCOCC3)cc2)n1	n	n	n	n	n	n	x	x
CSc1nc2ccccc2cc1/C=C(\C#N)c1cccc(Cl)c1	x	x	x	x	n	x	x	x
COc1cc(OC)c(N2CC34C=CC(O3)C(C(=O)O)C4C2=O)cc1Cl (stereo not given)	n	n	n	n	n	n	x	x
C=CCn1c(=O)c2ccccc2n2c(SCc3nc(N)nc(Nc4ccccc4C)n3)nnc12	4	n	n	n	n	n	u	n
Cc1c(C(=O)NCC2COc3ccccc3O2)oc2ccc(S(=O)(=O)N3CCOCC3)cc12 (stereo not given)	16	x	n	-2.4	n	n	n	u
COc1ccc(-c2c3c(=O)n(C)c(=O)n(C)c3cn2-c2ccccc2)cc1	2.2	n	n	n	n	96	u	n
CC(C)Cn1c2c(c(O)c(C(=O)Nc3ncccc3O)c1=O)CCCC2	n	n	n	n	n	n	x	x
CCOc1ccc2nc(SCc3ccc(C(=O)OC)o3)[nH]c2c1	n	n	n	n	n	n	x	x
Cc1ccccc1OCC(=O)Nc1cccc(NC(=O)c2ccco2)c1	7.02	n	n	n	n	n	u	u
CCn1c(C2CC(=O)N(c3ccc(C)c(C)c3)C2)nc2ccccc21 (stereo not given)	n	n	n	n	x	n	x	x
CCN(C(=O)c1ccc(C(C)(C)C)cc1)c1nnc(Cn2nnc3ccccc32)s1	3.19	n	n	n	n	62.0	u	n
Cc1ccc2[nH]c3c(c2c1)CCC3=O	n	n	n	n	n	n	x	x
COc1ccc2ccccc2c1/C=N/O	5.6	n	n	n	n	n	u	-71
COc1ccccc1S(=O)(=O)Cc1ccc(C(=O)N2CCN(c3cccc(Cl)c3)CC2)o1	9.5	n	n	n	n	n	-26	n
COc1cccc(C(=O)OCc2ccccc2C#N)c1O	-2.2	n	n	n	n	n	-27	-79
N#CC(c1nc2ccccc2nc1N1CCCC1)S(=O)(=O)c1ccccc1 (stereo not given)	4	n	n	n	n	n	n	n
CCCCOC(=O)CSc1nnc(-c2cc(OC)c(OC)c(OC)c2)o1	n	n	n	n	n	n	x	x
O=C(O)C1CCC(=O)N1C1CCCC1 (stereo not given)	5	n	n	n	n	n	-29	u
N#Cc1ccc(-n2nccc2-c2cnc3n(c2=O)CCS3)cc1	x	x	x	x	n	x	x	x
COc1c(F)c(F)c(C(=O)Nc2ccc(N3CCN(Cc4ccccc4)CC3)cc2)c(F)c1F	x	x	x	x	n	x	x	x
Cn1c(NCc2ccco2)nc2c1c(=O)n(Cc1ccc(Cl)c(Cl)c1)c(=O)n2C	n	n	x	n	n	n	x	x
COCCOC(=O)C1=C(C)NC2=C(C(=O)CCC2)C1c1ccc2c(c1)OCO2 (stereo not given)	n	n	n	n	n	n	x	x
SMILES	M1 ag	WNV protease inh	AP ELISA ortho	M1 antag	E coli WT exp	tolC growth inh	M1 agonist conf	M4 agonist ctr
CCN(CC)c1ccc2cc(C(=O)Nc3ccccn3)c(=O)oc2c1	353	n	x	-4.61	n	n	964	1294
COc1cccc(C2C=C(c3cccs3)Nc3ncnn32)c1OC (stereo not given)	8.1	n	n	n	n	n	n	n
Cc1ccc(N=Cc2c(O)n(-c3cc(Cl)ccc3N3CCOCC3)c(=O)c3ccccc23)cc1C	x	x	x	x	n	x	x	x
Cc1ccc(CN2CCNC(=O)C2CC(=O)O)cc1 (stereo not given)	n	n	n	n	n	n	x	x
CCOC(=O)c1ccc(NC(=O)CSc2nnc(COc3ccccc3)n2C)cc1	n	n	n	n	n	n	x	x
CCC(C)(C)NC(=O)C(c1ccco1)N(C(=O)Cn1nnc2ccccc21)c1ccc2c(c1)OCO2 (stereo not given)	17	n	n	n	n	n	-32	u
CCN1CCN(c2nc3c(C)cccn3c(=O)c2/C=C(\C#N)S(=O)(=O)c2ccccc2)CC1	8.9	n	n	n	n	n	n	n
NC(=O)c1c(NC(=O)CSc2nnc(Cc3ccccc3)n2Cc2ccco2)sc2c1CCC2	7.28	n	n	n	n	n	n	n
Oc1ccc2oc3c(c2c1/C=N/n1cnnc1)CCCC3	1.27	n	n	n	n	n	u	n
CCN1CCN(CC(O)COCc2ccccc2)CC1 (stereo not given)	n	n	n	n	n	n	x	x
CCOC(=O)N1CCC(NCCNC(=O)c2ccccc2Cl)CC1	25	n	n	-9.1	n	n	267	u
CCCc1nc2oc3c(N4CCNCC4)ncnc3c2c2c1CCCC2	n	n	n	n	x	n	x	x
O=C(c1cc2ccccc2o1)N1CCCCCC1	n	n	n	n	n	n	x	x
CC(CCc1ccccc1)NC(=O)CN1CCN(Cc2ccc(Cl)cc2)C1=O (stereo not given)	x	x	x	x	n	x	x	x
O=C(Nc1ccccc1C(=O)OCC(=O)N1CCc2ccccc2C1)c1ccco1	n	n	n	n	n	n	x	x
CCN1CCN(c2cc(C)c3cc(NC(=O)c4ccc(OC)c(OC)c4)ccc3n2)CC1	x	x	x	x	n	x	x	x
CCOC(=O)N1CCN(c2ncnc3c2[nH]c2ccc(OC)cc23)CC1	2.11	n	n	n	n	n	u	n
CCNC(=O)Cc1ccc(Br)cc1	x	x	x	x	n	x	x	x
C=CCNS(=O)(=O)c1cccc2cc(C(=O)O)c(O)cc12	3.6	n	n	n	n	n	n	n
O=C(OCCNC(=O)c1ccc2ccccc2n1)c1cccnc1	3.2	n	n	n	n	n	u	n
CCCCCn1c(SCCc2ccccc2)nc2c1c(=O)[nH]c(=O)n2C	n	n	n	n	n	n	x	x
CCc1cc2c(SCC(=O)c3ccc(Cl)s3)ncnc2s1	x	x	x	x	n	x	x	x
O=C(Cn1cc(C(=O)c2cccs2)c2ccccc21)NC1CCCCC1	x	x	x	x	n	x	x	x
COc1cc(OC)c(C(=O)Nc2ncn[nH]2)cc1OC	n	n	n	n	x	n	x	x
